# Assay results collected from several papers.
# Lines come from different studies, so protocols differ.
# Target: Cyclin-dependent kinase 11B (CDK11B, Homo sapiens, UniProt P21127)
# Technique: competition with immobilised ligand
SMILES,read-out,tested at,remaining binding [%]
N#CC1(c2ccccn2)CCN(Cc2cc(C(=O)N3CCCC3)c(=O)n3ccccc23)CC1,cell-free assay,1 µM,80
CCN1CCN(Cc2ccc(C(=O)Nc3ccc(C)c(Oc4ccc5c(c4)CC(=O)N5)c3)cc2C(F)(F)F)CC1,binding,1 µM,100
Nc1ncc2c(n1)-c1c([nH]c3ccc(C#CC4CC4)cc13)CCCC2,binding,1 µM,91
CO[C@H]1CC[C@H](CNc2ccc(S(=O)(=O)NC(=O)c3ccc(N4CCN(CC5=C(c6ccc(Cl)cc6)CC(C)(C)CC5)CC4)cc3Oc3cnc4[nH]ccc4c3)cc2[N+](=O)[O-])CC1,cell-free assay,1 µM,98
CN(C)c1ncc(F)c(-c2cnn3ncccc23)n1,binding,1 µM,100
c1cncc(-c2cccc(Nc3nccc(NC4CCCCC4)n3)c2)c1,binding,10 µM,80
C[C@H]1CCN(c2nccc(-c3cnn4ncccc34)n2)C1,binding,1 µM,90
CC(=O)N1CCC(c2ccc(C(=O)NC(=N)N)cc2C(F)(F)F)CC1,cell-free assay,1 µM,100
N[C@H]1CCN(c2nccc(-c3cnn4ncccc34)n2)C1,binding,1 µM,100
O=C(NC[C@@H]1[C@H]2CN(C(=O)OCc3cc(C(F)(F)F)cc(C(F)(F)F)c3)C[C@@H]12)c1ccc2[nH]nnc2c1,cell-free assay,1 µM,100
CC1CCCN1c1nccc(-c2cnn3ncccc23)n1 (stereo not drawn),binding,1 µM,100
Cc1cnc(Nc2ccc(C(=O)N3CCC(N4CCCC4)CC3)cc2)nc1-c1cc2ccccc2s1,binding,1 µM,100
COc1cnc(Nc2cccc(S(N)(=O)=O)c2)nc1N1CCN(c2ccccc2)CC1,binding,1 µM,99
CN(C)c1nccc(-c2cnn3ncccc23)n1,binding,1 µM,100
COc1ccc2cc(OCC3(C(=O)O)CN(C(=O)c4ccc(F)cc4)C3)ccc2c1,cell-free assay,1 µM,100
COc1cnc(Nc2cccc(S(N)(=O)=O)c2)nc1N1CCN(c2ccccc2)C(=O)C1,binding,1 µM,100
CC1=C(C#N)C(c2ccc3c(c2)c(NC(=O)c2ccccc2C)nn3C)C(C#N)=C(C)N1,cell-free assay,1 µM,100
O=C(NCCCN1CCOCC1)c1ccc(Nc2ncc(Cl)c(-c3ccc(Cl)s3)n2)cc1,binding,1 µM,33
O=C(NCC1CCOCC1)c1n[nH]cc1NC(=O)c1c(F)cccc1F,binding,1 µM,96
O=C(c1ccc(Nc2ncc(Cl)c(-c3cc4ccccc4s3)n2)cc1)N1CCC(N2CCCC2)CC1,binding,1 µM,80
CN(C)c1nccc(-c2cnc3ncccn23)n1,binding,1 µM,100
